According to ChEMBL document CHEMBL4513216, “Probing the Open Global Health Chemical Diversity Library for Multistage-Active Starting Points for Next-Generation Antimalarials” (ACS Infect Dis, 2020):

assay: Toxicity liver stage against HepG2, at 10uM; format: cell-based; design: test concentration 10 uM, cell line HepG2-A16-CD81EGFP; conditions: human, HepG2-A16-CD81EGFP cells; read-out: INHIBITION
How it was run: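 Uninfected HepG2-A16-CD81EGFP cells, 3 × 10^3 per well, 1536-well, plated on prespotted compound at 10 μM final, parasite-free screening media added to match infected plates; puromycin 10 μM positive, DMSO 0.5% negative; run in parallel with 48 h PbLuc assay at 37 °C, 5% CO2; viability by CellTiter-Glo luminescence, normalized to controls.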

Row | SMILES | cytotoxicity at 10 µM
1 | O=C(NC[C@H]1Cn2c(-c3ccccc3)cnc2CO1)C1CC1 | -3.01%
2 | CC(C)NC(=O)[C@@H]1Cc2[nH]cnc2CN1CCCc1ccccc1 | 10.1%
3 | O[C@@H]1C[C@@H](c2nc(-c3cccnc3)no2)N(C2CCOCC2)C1 | -4.03%
4 | COc1cccc(N2CCN(C(=O)c3noc4c3CCCC4)CC2)c1 | 11.7%
5 | CN1CC=C(c2noc(CCC(=O)N3CCOCC3)n2)CC1 | -0.687%
6 | CC(=O)N1N=C(Cc2ccccc2)OC1C(=O)NCC(=O)OC(C)(C)C (stereo not drawn) | 0.15%
7 | COc1cccc(-c2nc(C)c(C(=O)N[C@@H](CCSC)C(=O)O)s2)c1 | -1.64%
8 | COc1cc(OC)c(C2CC(=O)Oc3cc(C)[nH]c(=O)c32)c(OC)c1 (stereo not drawn) | -6.24%
9 | Cc1nnsc1-c1nnc2sc(C(C)C)nn12 | -9.74%
10 | CSCC(C)(O)CNS(=O)(=O)c1ccc(F)cc1 (stereo not drawn) | -8.06%
11 | Cc1cccc(OC2CCN(C(=O)c3ccc4c(c3)OCO4)CC2)n1 | -5.51%
12 | COc1cc(N2CC3(CCN(c4ncccn4)C3)C2)ncn1 | 9.79%
13 | CCS(=O)(=O)N1C[C@@H]2COC[C@@H](Cc3nc(C)no3)[C@@H]2C1 | 9.04%
14 | CN(C)Cc1nn(C)c2c1CN(C(=O)Nc1ccc(F)cc1)C2 | 6.04%
15 | Cc1cccc(NC(=O)N2CCC3(CC(=O)N(c4ccsc4)C3)C2)c1 (stereo not drawn) | 6.47%
16 | CSCCC(CO)NC(=O)c1ccc2[nH]/c(=N\S(C)(=O)=O)sc2c1 (stereo not drawn) | -6.96%
17 | O=C(Cn1nc(N2CCOCC2)ccc1=O)Nc1nccs1 | -1.47%
18 | COc1ccc(N2CCC(C(=O)/N=c3/[nH]ccs3)CC2)nn1 | -13.6%
19 | Cc1cccnc1NC(=O)CC1(Cn2cnnn2)CCCCC1 | -5.62%
20 | Fc1cnc(N2CCO[C@H]3CN(CC4CCC4)C[C@H]32)nc1 | -8.71%
21 | COC(=O)C1=C(C)N=C2SCC(=O)N2C1c1cn(C)nc1C (stereo not drawn) | 8.9%
22 | CNc1nc(C2CCCN(C(=O)C(C)C)C2)nc2c1CN(C)CC2 (stereo not drawn) | -16.3%

Row | SMILES | cytotoxicity at 10 µM
23 | CC1(C(=O)NC2CCCC2)CN(c2cnccn2)CCO1 (stereo not drawn) | -33.9%
24 | CC(=O)N1CCN(CCOc2ccc(F)cc2)CC(C(N)=O)C1 (stereo not drawn) | -38.9%
25 | CNC(=O)c1ccc(C2CCCN(C(=O)c3sc(C)nc3C)C2)nc1 (stereo not drawn) | -36.5%
26 | CCN1CCC(c2cncc(N(C)C)n2)CC1 | 5.12%
27 | Cc1ncccc1C(=O)Nc1cccc(C[S+](C)[O-])c1C (stereo not drawn) | 4.08%
28 | CN(C)c1ccc(C(=O)N2CCCCC2CC(N)=O)c(F)c1 (stereo not drawn) | 7.12%
29 | CCOCCS(=O)(=O)c1nnc(NCCOC)s1 | -7.18%
30 | CC(C)c1nn(C)cc1CNCc1cccc(N(C)C)c1 | -0.509%
31 | CC(NC(=O)NCC(C)(C)O)c1ccc(-c2ccncc2)cc1 (stereo not drawn) | 7.15%
32 | CC(C)c1nnc(CN2CCCC2C(=O)OCc2ccccc2)o1 (stereo not drawn) | 2.78%
33 | CCc1cc(NCCCNS(C)(=O)=O)nc(-c2ccccn2)n1 | 1.8%
34 | COc1ccccc1CC1CCCN(CCN2CCOC2=O)C1 (stereo not drawn) | 6.93%
35 | Cc1ccc(NC(=O)N2CCN(C(=O)CC3CCCC3)CC2)s1 | 4.36%
36 | Clc1cccc(N2CCC(NCc3cc[nH]n3)C2)c1 (stereo not drawn) | 4.01%
37 | Cc1oc(NC(=O)C(C)N2CCN(C(=O)C3CC3)CC2)c(C#N)c1C (stereo not drawn) | -18.6%
38 | O=C(Nc1nncs1)N1CCC(CCc2ccc(O)cc2)CC1 | 6.81%
39 | Cc1cc(C)n(CC2CCCCN2CC(=O)Nc2ccncc2)n1 (stereo not drawn) | 8.69%
40 | CC(C)NC(=O)NCCCc1cccc(F)c1 | -0.0328%
41 | CNC(=O)CN(C)C(=O)Cc1csc(C(C)C)n1 | -5.07%
42 | CSCCN(C)C(=O)C1(c2ccc(F)cc2F)CCOCC1 | 0.53%
43 | OC[C@@H](O)CN(CCC(F)(F)F)c1ncc(Br)cn1 | -8.72%
44 | Cc1cc(NC(=O)Cn2nc(C)c(C#N)c2N)ccc1Br | -6.58%

Row | SMILES | cytotoxicity at 10 µM
45 | CCc1sc(-c2nnc(CNCCn3cccn3)o2)cc1C | 5.05%
46 | CCc1ccc(C(=O)O)cc1S(=O)(=O)Nc1c(C)ccn(C)c1=O | 4.28%
47 | Cc1nc(O)ccc1C(=O)NCc1ncccc1F | 7.97%
48 | CCCNC(=O)c1cccc(CNCc2csc(CC)n2)c1 | -10.7%
49 | CC(=O)c1ccc(S(=O)(=O)N2CCC(c3n[nH]c(C)n3)CC2)cc1 | -5.24%
50 | CC1CCN(CC(O)CN2CCn3c(nnc3C3CC3)C2)CC1 (stereo not drawn) | -2.22%
51 | N#Cc1ccnc(N2CCN(CC(O)c3cccc(F)c3)CC2)c1 (stereo not drawn) | 3.15%
52 | Cc1cccc(CN2CC[C@H]3OCC[C@@]3(C(=O)N3CCOCC3)C2)n1 | -1.49%
53 | Cn1cc(N2C(=O)C[C@@H]3[C@@H]2CCN3C(=O)c2ccco2)cn1 | -107%
54 | CCn1c2c(ccc1=O)CC(NCc1cnn(C)c1)CC2 (stereo not drawn) | -102%
55 | CC(=O)N1CCC2(CC1)CCN(C(=O)c1ccc(F)c(C(F)(F)F)c1)C2 | -80%
56 | CC(C)c1nccc([C@@H]2C[C@@H]3CCN(Cc4ccco4)C[C@H]3O2)n1 | 1.1%
57 | Cc1ccc(-c2cnnc(N3CCCC3c3nccs3)n2)o1 (stereo not drawn) | 3.04%
58 | Cc1noc(C)c1CN1CCCCC1CCc1ccc(O)cc1 (stereo not drawn) | -2.06%
59 | COc1cc(F)c(C(=O)NCc2ccon2)c(F)c1 | 2.13%
60 | Cc1cc(C(=O)N2CCN[C@H](C)C2)c2ccc(F)cc2n1 | 13.7%
61 | CC(=O)c1cc(CN2CCCC23CCN(c2ccccn2)CC3)cs1 | -7.69%
62 | Cc1cc(C)nc(NC(C)Cc2cnccn2)n1 (stereo not drawn) | 1.54%
63 | COc1ccc(CC(=O)N2CCCC(Cn3cc(CN)nn3)C2)cc1 (stereo not drawn) | 7.22%
64 | COc1ccccc1C(C(=O)O)N1CCCN(C2CCCC2)CC1 (stereo not drawn) | -9.12%
65 | Cc1cc2nc(C(C)C)cc(N3CCN(c4ccc(O)cc4)CC3)n2n1 | 10.8%
66 | O=C(NCCc1nc(-c2cccnc2)no1)c1ccc(C2CCCO2)s1 (stereo not drawn) | 11.2%

Row | SMILES | cytotoxicity at 10 µM
67 | CC(=O)N1CCN(C(=O)Nc2ccc(Cl)cc2)[C@H]2CS(=O)(=O)C[C@H]21 | 6.55%
68 | COc1cccn(C(C)C(=O)NC2CCCC2)c1=O (stereo not drawn) | 5.32%
69 | Cc1ccsc1[C@@H]1CCN(C(=O)Cn2cc3ccccc3n2)C[C@H]1O | -1.96%
70 | CCn1c(C2CCCN(Cc3cc(OC)cc(OC)c3)C2)nn(C)c1=O (stereo not drawn) | 0.0264%
71 | CN(C)S(=O)(=O)N1CC[C@]2(O)CCN(c3nccs3)C[C@@H]2C1 | -13%
72 | CN1CCC(N(CCc2ccccc2)C(=O)c2ccc(C#N)nc2)CC1 | -3.33%
73 | COc1cccc(OCC(=O)NCc2ccc3[nH]c(=O)[nH]c3c2)c1 | 2.59%
74 | CC(C)C(NC(=O)c1ccc(=O)[nH]c1)c1nnc2n1CCNCC2 (stereo not drawn) | -1.86%
75 | O=C(Cc1ccc(O)c(Cl)c1)N1CCN(CC2CC2)[C@@H]2CS(=O)(=O)C[C@@H]21 | 5.84%
76 | Fc1ccc(Oc2ccc(CNCC3CNc4ccnn4C3)cn2)cc1 (stereo not drawn) | -11.6%
77 | CCc1nccn1C1CCCN(C(=O)c2ccc3c(c2)nnn3C)C1 (stereo not drawn) | -10.6%
78 | CCc1nc(C(=O)N2CCCCC2)nn1-c1ccccc1Cl | 2.1%
79 | CCC(O)CN1CCN(C(=O)c2cnc3n[nH]c(C)c3c2)CC1 (stereo not drawn) | -5%
80 | COCCN(CCOC)C(=O)Nc1cc(C(F)(F)F)c[nH]c1=O | -4.28%
81 | CC(=O)N(Cc1ncc(C)o1)C1CCN(CCc2cccs2)C1 (stereo not drawn) | -8.85%
82 | O=C(Nc1nncs1)NC1CCN(Cc2ccccc2)C1 (stereo not drawn) | -0.397%
83 | Cc1cc(C)n(CC2CCCCN2CCC(=O)Nc2cc(C)on2)n1 (stereo not drawn) | -1.03%
84 | COc1c(CNC2CCN(c3ncccn3)CC2)c(C(C)C)nn1C | -4.81%
85 | Cc1cc(C(=O)N2CCN(C(=O)Cc3ccccn3)CC2)c(C)s1 | 6.18%
86 | CCCC(C)C(=O)N1CCC(n2cccc2C(=O)OC)CC1 (stereo not drawn) | -10%
87 | O=C(c1cccc(CNS(=O)(=O)c2ccccc2F)c1)N1CCCC1 | -0.0481%
88 | CC(CNC(=O)Nc1cn[nH]c1)N1CCOCC1 (stereo not drawn) | 1.92%

Row | SMILES | cytotoxicity at 10 µM
89 | Cc1nc(C)n(CC2CCCN(Cc3ccc(C(N)=O)cc3)C2)n1 (stereo not drawn) | 0.818%
90 | Nc1nc(Nc2ccccc2)cc(N2CCNCC2)n1 | 1.23%
91 | CCOCc1nn(CC2CC2)c2c1CN(Cc1ccco1)CC2 | 2.7%
92 | CC(=O)N1CCOCC2(CN(Cc3ccccn3)CCO2)C1 (stereo not drawn) | -3.28%
93 | CO[C@H]1CCN(Cc2c(C)noc2C)[C@@H]2CN(Cc3ccncc3)C[C@H]12 | 5.59%
94 | c1cc(CN2CCC(c3ccc4c(c3)OCO4)CC2)ccn1 | -5.21%
95 | O=C(Nc1cnccn1)[C@@H]1CCO[C@@H]2CCN(Cc3ccsc3)C[C@@H]21 | -77.1%
96 | c1ccc(CN2CCc3ncnc(-c4ccoc4)c3CC2)nc1 | -79%
97 | NC(=O)c1nc2c(s1)CCN(Cc1ccccc1)CC2 | 9.61%
98 | O=C(c1cscn1)N1CC[C@@H]2[C@@H]1CCN2C1CCOC1 (stereo partly drawn) | 4.19%
99 | CCOC(=O)c1n[nH]cc1-c1cncn1CCn1nc(C)c(C)c1C | -35.3%
100 | O=C(NCc1cnc2n1CCN(Cc1cccs1)C2)c1ccno1 | -110%
101 | N#Cc1cccc(C(=O)N2CC[C@H]3[C@H]2CCN3CC2CC2)c1 | 3.03%
102 | c1cncc(CN2C[C@H]3CCC[C@@H](CNc4cnccn4)[C@H]3C2)c1 | -2.1%
103 | O=C(CCn1c(C(F)(F)F)cc2cccnc21)N1CCCC1 | -21.5%
104 | CC(C)N(C)Cc1cncc2c1CCN(CC(=O)N(C)C)C2 | -100%
105 | CS(=O)(=O)NC1CC2(CCN(CCF)CC2)Oc2ccccc21 (stereo not drawn) | -2.68%
106 | c1cnc(NCc2cncc3c2CCN(Cc2cccnc2)C3)nc1 | -68.5%
107 | O=S(=O)(C1CC1)N1CCc2ncnc(-c3ccncc3)c2CC1 | -3.27%
108 | C=c1ncsc1=C1NC(c2cccc(CN3CCOCC3)c2)=NO1 | -11.3%
